Experimental data collected from several papers.
Lines come from different studies, so protocols differ.
Cell line: NCI-H23
Effect on: cell growth or viability

| Structure (SMILES) | test | setting | endpoint | result |
| --- | --- | --- | --- | --- |
| O=C1Nc2ccccc2C1=NNc1nnc2n1N=C(c1ccccc1)CS2 | SRB | 10 µM | inhibition | 31% |
| CCCCc1n(Cc2ccc3ccccc3n2)cc[n+]1Cc1ccc2ccccc2n1 | SRB | – | TGI | 7.27 µM |
| Cc1cccc(-n2ncc(Br)c(Br)c2=O)c1 | resazurin | 96 h | IC50 | 0.21 µM |
| C[C@]12CC[C@@H]3c4ccc(O)cc4CC[C@H]3[C@@H]1CC[C@@H]2O | ATP luminescence | 72 h | EC90 | 78.5 µM |
| CCc1n(Cc2ccc3ccccc3n2)cc[n+]1Cc1ccc2ccccc2c1 | SRB | – | TGI | 3.23 µM |
| COc1ccccc1/C=C/C(=O)c1ccc(OC)c(S(N)(=O)=O)c1 | SRB | 48 h | GI50 | 2.3 µM |
| CCc1n(Cc2ccc3ccccc3n2)cc[n+]1Cc1ccc2ccccc2n1 | SRB | – | GI50 | 0.257 µM |
| COc1ccc(C(=O)/C=C/c2ccc3c(c2)OCCO3)cc1S(N)(=O)=O | SRB | 10 µM | inhibition | 27% |
| O=C(/C=C/c1ccc2c(=O)n(CCO)cnc2c1)NO | SRB | 48 h | IC50 | 4.2 µM |
| O=C1NCCc2[nH]c(-c3ccncc3)cc21 | – | – | IC50 | > 10 µM |
| S=C([S][Au-][P+](CCCCCC[P+]([Au-][S]C(=S)n1cccn1)(c1ccccc1)c1ccccc1)(c1ccccc1)c1ccccc1)n1cccn1 | SRB | – | GI50 | 4.76 µM |
| COc1ccc(C(=O)/C=C/c2cccc3ccccc23)cc1S(N)(=O)=O | SRB | 48 h | GI50 | 2.2 µM |
| c1ccc2cc(Cn3cc[n+](Cc4ccc5ccccc5c4)c3)ccc2c1 | SRB | – | TGI | 10.1 µM |
| COc1ccc(C(=O)/C=C/c2ccc3ccccc3c2)cc1S(N)(=O)=O | SRB | 10 µM | inhibition | 124% |
| COc1ccc(-c2ccc(-c3ccc(C(=N)N)nc3)s2)cc1 | SRB | – | GI50 | 1.84 µM |
| COc1ccc(C(=O)/C=C/c2cccnc2)cc1S(N)(=O)=O | SRB | 10 µM | inhibition | 78% |
| O=C(/C=C/c1ccc2ncn(Cc3ccccc3)c(=O)c2c1)NO | SRB | 48 h | IC50 | 1 µM |
